Bioassay records: PubChem, several laboratories
NR2E3 ag-1 = human photoreceptor-specific nuclear receptor agonism. CHO-S Gal4-NCOR/VP16-NR2E3 two-hybrid, luciferase. inhibition of corepressor binding, % at 3.98 µM. 360,000 compounds, 0.35% hits;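 active means inhibition above the mean of all tested compounds plus 3 SD, cut at about 70% in these data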;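 further: higher means lower luciferase signal from less NR2E3 corepressor binding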
Target sequence (Q9Y5X4 whole entry, looked up, the tested form may be a part): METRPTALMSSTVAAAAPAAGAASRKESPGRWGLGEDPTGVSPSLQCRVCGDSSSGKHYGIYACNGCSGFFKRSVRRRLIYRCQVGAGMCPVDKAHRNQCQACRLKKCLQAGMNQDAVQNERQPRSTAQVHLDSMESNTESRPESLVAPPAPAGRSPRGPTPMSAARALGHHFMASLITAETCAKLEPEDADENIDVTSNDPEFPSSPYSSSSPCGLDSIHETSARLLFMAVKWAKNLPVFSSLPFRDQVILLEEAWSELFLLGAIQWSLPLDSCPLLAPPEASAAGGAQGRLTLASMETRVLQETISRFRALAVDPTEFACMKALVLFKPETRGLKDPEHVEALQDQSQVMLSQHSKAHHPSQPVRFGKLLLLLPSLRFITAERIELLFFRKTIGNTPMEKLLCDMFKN
Rev-erbA mod = modulates human Rev-erb alpha binding to DNA; P20393; Rev-erbα–FITC-DNA binding, fluorescence polarization, 90 min; activity, % at 10 µM; 370,000 compounds, 0.79% hits; AID 1259318;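 active means activity above about 14%, limit read from the data; passing the limit was not always enough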
PG9 Ab binder = PG9 antibody binding by small molecule | 360,000 compounds, 0.43% hits | inhibition, % at 6.7 µM | TR-FRET gp120-PG9 antibody binding | AID 624416; in the data active means inhibition above about 8.5%
NR2E3 ag-2 = NR2E3 (human) agonism | GST-NR2E3/biotin-RetCOR TR-FRET, 1536-well | 320,000 compounds, 0.12% hits | Q9Y5X4 | inhibition of corepressor binding, % at 4.78 µM | AID 2300;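 active means percent inhibition above the cutoff of mean plus 3 SD of all tested compounds, set per screening campaign, cut at about 20% in these data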
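Material: NR2E3–RetCOR corepressor complex / Incubation: Compound–protein incubation for 5 h at 4 °C / Dosing: compound at 4.8 µM, single dose / Detection: time-resolved FRET / Benchmarks: high control biotin, low control 0.6% DMSO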
NR1D1 mod conf = confirmation of modulators of human Rev-erb alpha DNA binding | shares compounds with Rev-erbA mod | Rev-erb alpha FITC-DNA binding, fluorescence polarization, 90 min | activation, % at 25 µM | 3,000 compounds, 61% hits;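 active means activation at or above a set limit, or at least 3 SD above the negative control mean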
RORg counter = RORgamma DNA-binding activity, dose-response counter-screen. shares compounds with Rev-erbA mod. purified RORgamma protein-FITC-DNA binding, fluorescence polarization. IC50, µM. 910 compounds, 8% hits. AID 1259320;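 active means Compounds whose fitted half-maximal concentration for disrupting protein-DNA binding is below 10 micromolar; the record names Rev-erb in its text, so the target is in doubt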
Large screens that a line does not name were inactive (follow-up assays come after a bar, where shown). Compounds with a hit are over-represented: about 1.4% of the library has one in this group of screens.

O=c1c2ccccc2n2c(-c3ccc(F)cc3)nnc2n1Cc1ccccc1	Rev-erbA mod 24.3 | NR1D1 mod conf 35.0 | RORg counter inactive
Cc1occc1-c1nnc(SCC(=O)Nc2ccc3ncccc3c2)n1-c1ccccc1	none (no result: NR2E3 ag-1, PG9 Ab binder, NR2E3 ag-2)
O=C(CCn1c(=S)[nH]c2cc3c(cc2c1=O)OCO3)NCCc1ccccc1Cl	Rev-erbA mod 23 (no result: NR2E3 ag-2) | NR1D1 mod conf 13
Cc1c(Cl)cnc(NC(=O)COC(=O)c2ccncc2)c1Cl	none
CCOC(=O)[C@]12CCCCC/C=C\1N(Cc1ccc(OC)cc1)C(=O)[C@H]2CC(=O)NCc1cccc2ccccc12	none (no result: NR2E3 ag-1, PG9 Ab binder, NR2E3 ag-2)
Cc1ccc(NC(=O)c2sc3ncn(CC(=O)N4CCOCC4)c(=O)c3c2C)c(Br)c1	Rev-erbA mod 27.8 | NR1D1 mod conf inactive
COc1cc(C(=O)Nc2cccc(-c3nc4ncccc4o3)c2C)cc(OC)c1OC	none
O=C(CSc1nc2ccccc2c(=O)n1-c1ccc(F)cc1)Nc1ccc(Cl)c(S(=O)(=O)N2CCOCC2)c1	Rev-erbA mod 63.0 | NR1D1 mod conf 33.2 | RORg counter inactive
CCOC(=O)N1CCN(C(=O)C[C@H]2C(=O)N(Cc3ccc(OC)cc3)C3=CCCC[C@@]32C(=O)OCC)CC1	none (no result: NR2E3 ag-1, PG9 Ab binder, NR2E3 ag-2)
Cc1cccc(Cn2cc(CN3CC(N4CCN(CCOC(=O)c5cc6ccccc6o5)CC4)CS3(=O)=O)nn2)c1 (stereo unspecified)	none (no result: NR2E3 ag-1, PG9 Ab binder, NR2E3 ag-2)
CCn1cc(/C=C/c2cc[n+](C)cc2)c2ccccc21	Rev-erbA mod 179 | NR1D1 mod conf 160 | RORg counter inactive
Cc1ccc(-c2cc(C(=O)NN=C/C=C/c3ccco3)[nH]n2)cc1C	none (no result: NR2E3 ag-1, PG9 Ab binder, NR2E3 ag-2)
Cc1ccc(C(=O)Oc2coc(CSc3ncccn3)cc2=O)cc1[N+](=O)[O-]	none (no result: NR2E3 ag-1, PG9 Ab binder, NR2E3 ag-2)
CNC(=O)C[C@H]1CC[C@H]2[C@@H](COc3ccc(NC(=O)Nc4ccccc4)cc3C(=O)N2C)O1	Rev-erbA mod 28 (no result: NR2E3 ag-1, PG9 Ab binder, NR2E3 ag-2) | NR1D1 mod conf 14
Cc1cc2c(s1)c1cnn(Cc3cc(F)c(F)cc3F)c(=O)c1n2C	Rev-erbA mod 25.6 (no result: NR2E3 ag-1, PG9 Ab binder, NR2E3 ag-2) | NR1D1 mod conf inactive
C=CCn1c(C)c(/C=C/c2cc[n+](C)cc2)c2ccccc21	Rev-erbA mod 237 | NR1D1 mod conf 213 | RORg counter inactive
CCCCCCc1nc2c(=O)[nH]c3ccccc3c2o1	Rev-erbA mod 52.5 | NR1D1 mod conf inactive
N#C/C(=C\c1ccc(N2CCOCC2)o1)C(=O)Nc1ccc(O)cc1	Rev-erbA mod 43.7 | NR1D1 mod conf 27.2
Cc1ccc(Cn2c(SCC(=O)Nc3cc(C)on3)nc3ccccc3c2=O)cc1	Rev-erbA mod 45.3, PG9 Ab binder 16.8 | NR1D1 mod conf 18.5
CCCCN(C)C1=CC2=CC(=C(C#N)C#N)CCC2CC1 (stereo unspecified)	Rev-erbA mod 69.4 | NR1D1 mod conf 34.2 | RORg counter inactive
COc1ccc(N2CCN(C(=O)c3ccc(Cn4c(=S)[nH]c5ccc(N6CCOCC6)cc5c4=O)cc3)CC2)cc1	Rev-erbA mod 42 | NR1D1 mod conf inactive
COc1ccc(CCNC(=O)CCc2nc3sc4c(c3c(=O)[nH]2)CCCC4)cc1	none
COc1cc(C(=O)Nc2cccc(-c3nc4cc(C)ccc4o3)c2)cc(OC)c1OC	Rev-erbA mod 61.1 | NR1D1 mod conf 54.4 | RORg counter inactive
O=C(O)CSc1ccc2ccccc2n1	none
FC(F)(F)c1ccc(Cn2ccc3ccc(-c4ccc5ccn(Cc6ccccc6)c5c4)cc32)cc1	none (no result: NR2E3 ag-1, PG9 Ab binder, NR2E3 ag-2)
CCC[C@H]1[C@@H](NC(=O)C2CCC2)CC[C@@]23CCCN2C(=O)CCC[C@@H]13	none (no result: NR2E3 ag-1, PG9 Ab binder, NR2E3 ag-2)
NC(=O)c1cc2ccccc2o/c1=N\NC(=O)c1ccccc1O	Rev-erbA mod 21 | NR1D1 mod conf inactive
Cn1nnnc1SCc1cccc2ccccc12	none
O=c1[nH]cnc2cc(-c3ccc(Br)cc3)sc12	Rev-erbA mod 25.9 | NR1D1 mod conf inactive
CCn1c(SCC(=O)NN=Cc2cccc(OCc3ccccc3)c2)nnc1-c1ccc(OC)c(OC)c1	none (no result: NR2E3 ag-1, PG9 Ab binder, NR2E3 ag-2)
COCCCNC(=O)C[C@H]1C[C@@]2(C(=O)OC)C(=C[C@H](COCc3ccccc3)O[C@@H]2C)N(Cc2cccc3ccccc23)C1=O	none (no result: NR2E3 ag-1, PG9 Ab binder, NR2E3 ag-2)
CC1(C(=O)N2CCC(Oc3cccnc3)CC2)CC1	none (no result: NR2E3 ag-1, PG9 Ab binder, NR2E3 ag-2)
COc1ccccc1NS(=O)(=O)c1ccc2c(c1)NC(=O)C(C)S2 (stereo unspecified)	none
CCc1nc(SCC(=O)Nc2cc(C)ccc2OC)c2c(C)c(C)sc2n1	Rev-erbA mod 18.0 | NR1D1 mod conf inactive
Cc1nc2cc(C(=O)N3CCN(C(=O)OCc4ccccc4)CC3)ccc2n1C1CCCC1	none (no result: NR2E3 ag-1, PG9 Ab binder, NR2E3 ag-2)
